Key:
[1] = AUC in B6 mouse at 5 mg/kg, ip; type: ADME, organism-based; conditions: in vivo
[2] = molecular target: Serine/threonine-protein kinase PRP4 homolog (Homo sapiens) (UniProt Q13523); assay: Binding affinity to wild-type human partial length PRP4 (D657 to I1007 residues) expressed in bacterial expression system assessed as residual binding level at 1 uM by Kinomescan method relative to control
Procedure, shortened: (§1)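 Active-site-directed competition binding panel of 468 kinases (KinomeScan), compound at 1 μM. The read-out is kinase remaining bound, given as a percentage of the DMSO control. […]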

[3] = molecular target: Phosphatidylinositol 4-phosphate 3-kinase C2 domain-containing subunit beta (Homo sapiens) (UniProt O00750); assay: Binding affinity to wild-type human partial length PIK3C2B (M1 to L1634 residues) expressed in mammalian expression system assessed as residual binding level at 1 uM by Kinomescan method relative to control
[4] = tested on: Phosphatidylinositol 4,5-bisphosphate 3-kinase catalytic subunit alpha isoform (Homo sapiens), P42336 [M1043I]; assay: Binding affinity to human partial length PIK3CA M1043I mutant (R108 to N1068 residues) expressed in mammalian expression system assessed as residual binding level at 1 uM by Kinomescan method relative to control
Procedure, shortened: (§2)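 KinomeScan active site-directed competition binding panel (468 kinases), compound tested at 1 μM. Result expressed as remaining kinase signal versus DMSO control (percent of control).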

[5] = molecular target: Ribosomal protein S6 kinase alpha-4 (Homo sapiens) (UniProt O75676); assay: Binding affinity to wild-type human partial length C-terminal RPS6KA4 kinase domain 2 (M375 to T705 residues) expressed in mammalian expression system assessed as residual binding level at 1 uM by Kinomescan method relative to control
Sequence of Ribosomal protein S6 kinase alpha-4 (Homo sapiens) (O75676 whole entry, looked up, the tested form may be a part): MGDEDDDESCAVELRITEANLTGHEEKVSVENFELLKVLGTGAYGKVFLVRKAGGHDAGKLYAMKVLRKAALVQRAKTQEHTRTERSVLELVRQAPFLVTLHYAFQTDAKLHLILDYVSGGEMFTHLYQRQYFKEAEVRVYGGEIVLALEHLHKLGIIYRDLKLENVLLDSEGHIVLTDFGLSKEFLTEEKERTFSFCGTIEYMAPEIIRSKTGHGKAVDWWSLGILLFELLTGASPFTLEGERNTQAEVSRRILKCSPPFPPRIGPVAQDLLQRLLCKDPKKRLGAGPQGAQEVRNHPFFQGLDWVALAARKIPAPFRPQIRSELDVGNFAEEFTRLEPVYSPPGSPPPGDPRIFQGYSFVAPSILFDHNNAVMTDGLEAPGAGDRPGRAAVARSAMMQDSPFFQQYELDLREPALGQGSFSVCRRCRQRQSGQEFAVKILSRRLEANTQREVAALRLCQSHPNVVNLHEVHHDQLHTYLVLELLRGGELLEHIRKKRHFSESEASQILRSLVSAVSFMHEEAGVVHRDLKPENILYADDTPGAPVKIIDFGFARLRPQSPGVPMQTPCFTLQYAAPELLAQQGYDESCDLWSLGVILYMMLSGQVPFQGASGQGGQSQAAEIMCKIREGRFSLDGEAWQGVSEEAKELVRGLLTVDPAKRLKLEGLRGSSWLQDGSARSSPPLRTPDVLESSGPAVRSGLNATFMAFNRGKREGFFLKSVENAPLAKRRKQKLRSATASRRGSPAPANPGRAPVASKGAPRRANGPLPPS

[6] = molecular target: Tyrosine-protein kinase Blk (Homo sapiens) (UniProt P51451); assay: Binding affinity to wild-type human partial length BLK (G211 to L503 residues) expressed in bacterial expression system assessed as residual binding level at 1 uM by Kinomescan method relative to control
Procedure, shortened: (§3)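 KinomeScan, an active site-directed competition binding panel of 468 kinases. The test compound was at 1 μM. The readout is remaining kinase binding as a percentage of the DMSO control. Scores above 35% were treated as weak binding and not listed.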

[7] = molecular target: Ribosomal protein S6 kinase alpha-3 (Homo sapiens) (UniProt P51812); assay: Binding affinity to wild-type human partial length C-terminal RSK2 kinase domain 2 (V402 to S715 residues) expressed in mammalian expression system assessed as residual binding level at 1 uM by Kinomescan method relative to control
Sequence of Ribosomal protein S6 kinase alpha-3 (Homo sapiens) (P51812 whole entry, the tested form may be a part, canonical isoform): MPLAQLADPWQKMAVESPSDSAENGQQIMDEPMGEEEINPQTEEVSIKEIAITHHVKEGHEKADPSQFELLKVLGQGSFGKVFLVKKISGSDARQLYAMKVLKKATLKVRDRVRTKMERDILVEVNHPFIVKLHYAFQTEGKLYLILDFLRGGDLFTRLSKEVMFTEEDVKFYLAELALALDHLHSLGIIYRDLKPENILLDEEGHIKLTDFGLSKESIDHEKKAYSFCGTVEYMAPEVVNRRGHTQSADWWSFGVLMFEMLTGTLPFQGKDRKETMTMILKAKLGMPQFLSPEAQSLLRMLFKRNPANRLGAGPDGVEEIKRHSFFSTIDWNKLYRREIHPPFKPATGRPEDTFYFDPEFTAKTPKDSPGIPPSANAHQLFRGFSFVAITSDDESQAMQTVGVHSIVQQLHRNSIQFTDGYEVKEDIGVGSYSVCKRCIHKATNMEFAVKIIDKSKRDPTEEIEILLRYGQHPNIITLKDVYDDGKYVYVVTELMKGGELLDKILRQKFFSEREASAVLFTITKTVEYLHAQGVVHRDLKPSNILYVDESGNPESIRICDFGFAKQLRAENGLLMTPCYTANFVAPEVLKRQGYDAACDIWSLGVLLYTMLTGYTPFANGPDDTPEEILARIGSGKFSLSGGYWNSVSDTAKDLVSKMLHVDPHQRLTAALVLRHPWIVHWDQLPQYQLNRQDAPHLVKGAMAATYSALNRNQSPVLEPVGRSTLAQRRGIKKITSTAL

[8] = molecular target: Phosphatidylinositol 4,5-bisphosphate 3-kinase catalytic subunit gamma isoform (Homo sapiens) (UniProt P48736); assay: Binding affinity to wild-type human partial length PIK3CG (S144 to A1102 residues) expressed in mammalian expression system assessed as residual binding level at 1 uM by Kinomescan method relative to control
[9] = molecular target: Mitogen-activated protein kinase 11 (Homo sapiens) (UniProt Q15759); assay: Binding affinity to wild-type human full length p38-beta (M1 to Q364 residues) expressed in bacterial expression system assessed as residual binding level at 1 uM by Kinomescan method relative to control; procedure, shortened: as §3
[10] = molecular target: Mitogen-activated protein kinase 13 (Homo sapiens) (UniProt O15264); assay: Binding affinity to wild-type human full length p38-delta (M1 to L365 residues) expressed in bacterial expression system assessed as residual binding level at 1 uM by Kinomescan method relative to control
Sequence of Mitogen-activated protein kinase 13 (Homo sapiens) (O15264 whole entry, the tested form may be a part): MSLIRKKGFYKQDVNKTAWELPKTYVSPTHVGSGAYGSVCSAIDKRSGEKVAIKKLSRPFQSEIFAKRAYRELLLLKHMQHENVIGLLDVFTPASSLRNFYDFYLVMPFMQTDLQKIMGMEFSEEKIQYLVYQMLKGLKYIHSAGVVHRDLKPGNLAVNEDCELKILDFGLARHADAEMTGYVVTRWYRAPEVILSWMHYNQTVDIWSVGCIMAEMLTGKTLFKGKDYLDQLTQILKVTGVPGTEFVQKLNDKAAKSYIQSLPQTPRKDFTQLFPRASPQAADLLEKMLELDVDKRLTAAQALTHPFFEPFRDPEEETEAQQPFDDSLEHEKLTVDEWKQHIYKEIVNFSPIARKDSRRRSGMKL

[11] = molecular target: Aurora kinase C (Homo sapiens) (UniProt Q9UQB9); assay: Binding affinity to wild-type human full length AURKC (M1 to S275 residues) expressed in bacterial expression system assessed as residual binding level at 1 uM by Kinomescan method relative to control; procedure, shortened: as §3
[12] = molecular target: Death-associated protein kinase 1 (Homo sapiens) (UniProt P53355); assay: Binding affinity to wild-type human partial length DAPK1 (M1 to F296 residues) expressed in bacterial expression system assessed as residual binding level at 1 uM by Kinomescan method relative to control
Sequence of Death-associated protein kinase 1 (Homo sapiens) (P53355 whole entry, looked up, the tested form may be a part): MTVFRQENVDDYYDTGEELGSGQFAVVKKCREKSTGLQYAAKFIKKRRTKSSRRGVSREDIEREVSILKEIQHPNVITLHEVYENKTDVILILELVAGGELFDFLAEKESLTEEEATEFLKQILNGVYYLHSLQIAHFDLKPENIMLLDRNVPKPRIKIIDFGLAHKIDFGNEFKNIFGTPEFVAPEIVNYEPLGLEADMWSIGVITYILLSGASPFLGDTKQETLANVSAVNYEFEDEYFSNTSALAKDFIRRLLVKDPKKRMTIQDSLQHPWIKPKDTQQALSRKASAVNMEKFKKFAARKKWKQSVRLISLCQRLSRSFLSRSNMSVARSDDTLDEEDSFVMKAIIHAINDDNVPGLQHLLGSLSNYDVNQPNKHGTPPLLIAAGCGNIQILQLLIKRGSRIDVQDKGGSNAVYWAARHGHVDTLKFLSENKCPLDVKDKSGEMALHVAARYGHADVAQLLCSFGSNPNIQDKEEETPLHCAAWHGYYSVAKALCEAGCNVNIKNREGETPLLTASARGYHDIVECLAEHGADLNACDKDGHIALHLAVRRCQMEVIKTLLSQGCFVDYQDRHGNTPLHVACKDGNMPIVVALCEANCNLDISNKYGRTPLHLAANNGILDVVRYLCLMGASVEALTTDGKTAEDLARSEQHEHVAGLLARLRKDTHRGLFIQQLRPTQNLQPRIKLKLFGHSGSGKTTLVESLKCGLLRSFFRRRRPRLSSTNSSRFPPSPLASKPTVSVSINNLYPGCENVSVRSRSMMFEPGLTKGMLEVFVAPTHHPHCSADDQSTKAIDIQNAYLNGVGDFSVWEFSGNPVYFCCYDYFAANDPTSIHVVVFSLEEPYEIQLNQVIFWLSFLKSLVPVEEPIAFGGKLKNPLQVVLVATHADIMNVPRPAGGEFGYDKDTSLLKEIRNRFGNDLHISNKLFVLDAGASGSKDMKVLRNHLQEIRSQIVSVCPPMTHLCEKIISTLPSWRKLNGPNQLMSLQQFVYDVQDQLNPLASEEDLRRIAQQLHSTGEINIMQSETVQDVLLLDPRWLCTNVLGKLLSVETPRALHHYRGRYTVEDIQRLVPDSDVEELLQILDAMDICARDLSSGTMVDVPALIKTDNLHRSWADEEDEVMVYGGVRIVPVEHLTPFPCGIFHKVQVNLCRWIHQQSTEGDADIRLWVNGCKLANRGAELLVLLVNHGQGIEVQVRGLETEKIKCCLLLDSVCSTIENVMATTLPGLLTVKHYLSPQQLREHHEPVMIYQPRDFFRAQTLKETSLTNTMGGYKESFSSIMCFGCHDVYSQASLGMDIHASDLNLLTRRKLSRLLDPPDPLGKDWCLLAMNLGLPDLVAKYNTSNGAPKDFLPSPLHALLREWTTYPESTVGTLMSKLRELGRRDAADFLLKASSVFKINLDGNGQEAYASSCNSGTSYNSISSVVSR

[13] = molecular target: Activin receptor type-2A (Homo sapiens) (UniProt P27037); assay: Binding affinity to wild-type human ACVR2A (V171 to T499 residues) expressed in bacterial expression system assessed as residual binding level at 1 uM by Kinomescan method relative to control
Procedure, shortened: (§4)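 Active-site-directed KinomeScan competition binding panel covering 468 kinases, compound tested at 1 μM. Each readout is the kinase signal remaining with compound, expressed as a percentage of the DMSO control. […]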

[14] = molecular target: Interleukin-1 receptor-associated kinase 3 (Homo sapiens) (UniProt Q9Y616); assay: Binding affinity to wild-type human partial length IRAK3 (V147 to E596 residues) expressed in bacterial expression system assessed as residual binding level at 1 uM by Kinomescan method relative to control
[15] = molecular target: Ephrin type-A receptor 1 (Homo sapiens) (UniProt P21709); assay: Binding affinity to wild-type human partial length EPHA1 (V588 to I913 residues) expressed in bacterial expression system assessed as residual binding level at 1 uM by Kinomescan method relative to control
[16] = molecular target: Rhodopsin kinase GRK7 (Homo sapiens) (UniProt Q8WTQ7); assay: Binding affinity to wild-type human full length GRK7 (M1 to L553 residues) expressed in mammalian expression system assessed as residual binding level at 1 uM by Kinomescan method relative to control; procedure, shortened: as §4
Sequence of Rhodopsin kinase GRK7 (Homo sapiens) (Q8WTQ7 whole entry, the tested form may be a part): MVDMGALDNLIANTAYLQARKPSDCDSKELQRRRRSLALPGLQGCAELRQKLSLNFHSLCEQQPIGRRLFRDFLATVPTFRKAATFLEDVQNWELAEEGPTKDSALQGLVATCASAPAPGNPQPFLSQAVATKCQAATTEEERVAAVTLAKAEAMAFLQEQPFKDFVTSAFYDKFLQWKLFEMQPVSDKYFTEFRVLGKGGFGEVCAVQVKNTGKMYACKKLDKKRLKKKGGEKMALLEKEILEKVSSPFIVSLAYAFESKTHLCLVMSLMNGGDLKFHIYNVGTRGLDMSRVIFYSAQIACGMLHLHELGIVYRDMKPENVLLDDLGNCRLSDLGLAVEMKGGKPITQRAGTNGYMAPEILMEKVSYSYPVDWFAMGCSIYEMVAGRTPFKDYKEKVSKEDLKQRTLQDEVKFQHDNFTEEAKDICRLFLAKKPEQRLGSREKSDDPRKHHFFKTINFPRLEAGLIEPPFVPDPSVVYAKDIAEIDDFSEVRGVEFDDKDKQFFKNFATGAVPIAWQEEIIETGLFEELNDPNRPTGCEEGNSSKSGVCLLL

[17] = molecular target: Hepatocyte growth factor receptor (Homo sapiens) (UniProt P08581); assay: Binding affinity to wild-type human partial length MET (D1010 to S1367 residues) expressed in bacterial expression system assessed as residual binding level at 1 uM by Kinomescan method relative to control
[18] = molecular target: Serine/threonine-protein kinase MARK1 (Homo sapiens) (UniProt Q9P0L2); assay: Binding affinity to wild-type human partial length MARK1 (Q30 to T341 residues) expressed in bacterial expression system assessed as residual binding level at 1 uM by Kinomescan method relative to control; procedure, shortened: as §1
[19] = molecular target: Serine/threonine-protein kinase LATS2 (Homo sapiens) (UniProt Q9NRM7); assay: Binding affinity to wild-type human partial length LATS2 (Q641 to V1088 residues) expressed in mammalian expression system assessed as residual binding level at 1 uM by Kinomescan method relative to control
Sequence of Serine/threonine-protein kinase LATS2 (Homo sapiens) (Q9NRM7 whole entry, the tested form may be a part): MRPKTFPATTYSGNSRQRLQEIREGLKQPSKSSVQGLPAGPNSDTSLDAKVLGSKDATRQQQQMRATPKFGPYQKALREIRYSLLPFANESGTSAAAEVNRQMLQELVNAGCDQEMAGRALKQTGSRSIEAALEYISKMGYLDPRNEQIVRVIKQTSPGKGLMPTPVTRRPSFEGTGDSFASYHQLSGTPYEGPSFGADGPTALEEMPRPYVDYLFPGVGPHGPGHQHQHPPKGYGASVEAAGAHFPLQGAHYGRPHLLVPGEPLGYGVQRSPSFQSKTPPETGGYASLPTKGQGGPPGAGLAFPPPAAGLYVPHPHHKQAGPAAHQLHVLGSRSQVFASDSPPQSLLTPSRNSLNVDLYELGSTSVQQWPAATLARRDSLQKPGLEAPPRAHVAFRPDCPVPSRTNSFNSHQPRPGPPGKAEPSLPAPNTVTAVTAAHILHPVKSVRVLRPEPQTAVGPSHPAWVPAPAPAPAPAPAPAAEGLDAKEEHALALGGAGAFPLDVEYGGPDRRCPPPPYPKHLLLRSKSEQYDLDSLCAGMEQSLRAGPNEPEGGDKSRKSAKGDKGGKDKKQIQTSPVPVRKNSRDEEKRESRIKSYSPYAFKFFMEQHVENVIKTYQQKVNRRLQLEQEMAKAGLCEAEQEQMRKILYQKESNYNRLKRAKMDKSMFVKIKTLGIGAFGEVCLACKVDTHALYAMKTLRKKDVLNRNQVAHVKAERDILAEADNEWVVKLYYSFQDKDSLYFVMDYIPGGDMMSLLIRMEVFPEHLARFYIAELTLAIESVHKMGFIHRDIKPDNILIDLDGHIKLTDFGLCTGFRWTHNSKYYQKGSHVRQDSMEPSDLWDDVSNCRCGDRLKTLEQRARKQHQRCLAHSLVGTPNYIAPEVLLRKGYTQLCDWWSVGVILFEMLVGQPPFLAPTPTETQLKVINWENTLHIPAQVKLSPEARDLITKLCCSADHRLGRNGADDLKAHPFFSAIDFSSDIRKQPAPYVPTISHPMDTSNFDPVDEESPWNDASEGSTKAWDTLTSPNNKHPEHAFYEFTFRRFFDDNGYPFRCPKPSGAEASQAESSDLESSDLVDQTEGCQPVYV

[20] = molecular target: Platelet-derived growth factor receptor alpha (Homo sapiens) (UniProt P16234); assay: Binding affinity to wild-type human partial length PDGFRA (V575 to D1002 residues) expressed in mammalian expression system assessed as residual binding level at 1 uM by Kinomescan method relative to control; procedure, shortened: as §1
[21] = tested on: Epidermal growth factor receptor (Homo sapiens), P00533 [UNDEFINED MUTATION]; assay: Binding affinity to human partial length EGFR L747-T751del/Sins mutant expressed in bacterial expression system assessed as residual binding level at 1 uM by Kinomescan method relative to control; procedure, shortened: as §2

## C=CC(=O)Nc1ccccc1Nc1nc(Nc2ccc(N3CCN(C)CC3)cc2)ncc1C(=O)Nc1c(C)cccc1Cl
[1]
  AUC: 212 ng·h/mL
[2]
  Activity: 81%
[3]
  Activity: 100%
[4]
  Activity: 100%
[5]
  Activity: 100%
[6]
  Activity: 0.15%
[7]
  Activity: 100%
[8]
  Activity: 100%
[9]
  Activity: 98%
[10]
  Activity: 100%
[11]
  Activity: 98%
[12]
  Activity: 100%
[13]
  Activity: 100%
[14]
  Activity: 100%
[15]
  Activity: 100%
[16]
  Activity: 100%
[17]
  Activity: 100%
[18]
  Activity: 99%
[19]
  Activity: 100%
[20]
  Activity: 90%
[21]
  Activity: 73%

From ChEMBL document CHEMBL4354843, “Structure-Based Design of a Potent and Selective Covalent Inhibitor for SRC Kinase That Targets a P-Loop Cysteine” (J Med Chem, 2020)
